Columns and labels:
[1] = test system: H460 cells with wild type p53; test: Caspase-Glo 3/7 assay in H460 cells; type: cell-based, human; conditions: 20 μM, 24 h
Procedure, shortened: (§1)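 Human lung cancer cells, H460 (wild-type p53) and H1299 (p53 deleted), were exposed for 24 h to test compound at 20 μM. Controls were DMSO, a negative-control compound (20 μM) and a known MDM2 inhibitor as positive control (20 μM). Caspase 3/7 activity was then measured with the Caspase-Glo 3/7 assay kit.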

[2] = test system: H1299 cells with deleted p53; test: Caspase-Glo 3/7 assay in H1299 cells; type: cell-based, human; conditions: 20 μM, 24 h
Procedure, shortened: as §1

## CC(C)(C)C[C@H]1N[C@@H](C(=O)NCCN2CCOCC2)[C@H](c2cccc(Cl)c2F)[C@@]12C(=O)Nc1cc(Cl)ccc12 [MI-63]
[1]
  induction of caspase 3/7 activity: ~5 fold
[2]
  effect on caspase 3/7 activity: no effect
